Screening data (PubChem)
Kir21 inh: inhibitors of mouse Kir2.1 inward-rectifier potassium channel; HEK293-Kir2.1, FluxOR thallium flux fluorescence; hits give low values; Inward rectifier potassium channel 2 (Mus musculus), P35561; actives 0.85% (n = 310,000); B-score at 10 µM;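 active = fluorescence ratio B-score at or below minus 3 SD of library scores, with starting-brightness B-score within 2 SD, cut at about -4.2 in these data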;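 note: channel flux triggered by added potassium and thallium sulfate stimulus; B-score of peak minus minimum fluorescence over baseline after thallium stimulus; more negative B-score means stronger Kir2.1 block with less thallium influx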
KCNQ1 act: potentiators or activators of KCNQ1 channel, primary screen, cell-based, thallium flux, high-throughput. B-score at 10 µM. CHO-K1 KCNQ1, thallium flux FluxOR fluorescence; hits give high values. actives 0.35% (n = 310,000). Potassium voltage-gated channel subfamily KQT member 1 (Homo sapiens), P51787;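 active = fluorescence ratio B-score, a plate-corrected score, at least three library SD, with initial intensity B-score within 5 SD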
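Medium – assay buffer, equal DMSO in all wells · Material – CHO-K1 cell line with stable KCNQ1 potassium channel expression · Signal – kinetic FluxOR thallium fluorescence, 10-s 1-Hz baseline, 110-s post-stimulus read · Compound – single concentration per compound, DMSO matched to controls · Schedule – 37 °C overnight plating, 90-min dark dye load, 20-min compound pretreatment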
KCNQ1 inh: inhibitors of human KCNQ1 channel, primary screen, cell-based, thallium flux, high-throughput; B-score at 10 µM; actives 1.3% (n = 310,000); CHO-K1 KCNQ1, FluxOR thallium flux fluorescence; hits give high values;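 active = compounds whose thallium flux B-score, printed positive for inhibition, exceeds three library SD while starting fluorescence stays within three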;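 note: channel opened by potassium depolarization with thallium stimulus after 20 min compound exposure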
KCNK9 inh: KCNK9 potassium channel inhibitors, primary screen, HEK293 cells, thallium flux | Potassium channel subfamily K member 9 (Homo sapiens), Q9NPC2 | B-score at 10 µM | FluxOR thallium flux fluorescence; hits give low values | actives 1.2% (n = 310,000);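 active = ratio B-score over 3 SD below the library mean, with starting fluorescence within 5 SD of its mean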;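 note: negative B-score means less thallium flux so channel inhibition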
Target sequence (Q9NPC2 whole entry, looked up): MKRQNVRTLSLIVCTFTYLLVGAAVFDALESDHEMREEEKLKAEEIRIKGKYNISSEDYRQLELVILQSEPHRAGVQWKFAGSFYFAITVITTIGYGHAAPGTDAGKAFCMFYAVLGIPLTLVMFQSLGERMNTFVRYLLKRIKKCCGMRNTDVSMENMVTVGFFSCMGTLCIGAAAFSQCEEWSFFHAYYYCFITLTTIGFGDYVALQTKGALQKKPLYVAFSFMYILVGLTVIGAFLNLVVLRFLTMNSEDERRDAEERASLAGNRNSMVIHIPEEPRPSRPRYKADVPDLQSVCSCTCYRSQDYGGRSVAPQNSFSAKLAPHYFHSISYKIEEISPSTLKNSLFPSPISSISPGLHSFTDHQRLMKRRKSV
KCNK3 inh: human KCNK3 channel inhibitors, primary screen, CHO cells, FluxOR thallium flux, B-score; Potassium channel subfamily K member 3 (Homo sapiens), O14649; FluxOR fluorescence; hits give low values; B-score at 10 µM; actives 0.84% (n = 340,000); AID 602410, 2012;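 active = B-score under library mean minus 4 SD, starting fluorescence ratio at most library mean plus 5 SD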;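 note: more negative B-score means stronger inhibition of thallium flux through KCNK3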
hERG protect: hERG rescue from dofetilide block, primary screen, cell-based, CHO-hERG, FluxOR thallium flux, dofetilide IC70 | activation (rescue from dofetilide block), less the hit threshold, % at 10 µM | actives 0.51% (n = 310,000) | Voltage-gated inwardly rectifying potassium channel KCNH2 (Homo sapiens), Q12809 | dofetilide IC70 present;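 active = activation above the mean of controls blocked by dofetilide plus 5 SD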;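 note: thallium influx through hERG after potassium depolarization seen as dye fluorescence rise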
KCNK3 inh conf: retest of human KCNK3 channel inhibitors, confirmation, CHO cells, FluxOR thallium flux, triplicate. AID 651638, 2012. actives 99% (n = 2,400). ratio percent of control, % at 10 µM. FluxOR fluorescence; 0% buffer, 100% carvedilol maximal block. shares compounds with KCNK3 inh;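 active = ratio percent of control, averaged over triplicates, above buffer control mean plus 5 SD, cut at about 64% in these data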;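 note: ratio is the fluorescence rise from min to max over baseline after thallium stimulus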
KCNK3 uninduced: thallium flux inhibition in non-induced cells, primary screen, counter-screen for KCNK3 inhibitor project, cell-based, non-induced KCNK3 line, FluxOR thallium, triplicate; shares compounds with KCNK3 inh; non-induced KCNK3 parental cells; hits give low values; thallium flux ratio (lower = more inhibition) at 10 µM; actives 40% (n = 2,400);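 active = thallium flux ratio, averaged over three wells, more than 5 SD below the buffer control mean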;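 note: host cells are CHO cells without KCNK3 induction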
Large screens that a line does not name were inactive (follow-up assays come after a bar, where shown). Sampled rows, rich in hits. Any-hit rate of the full collection: about 3.7%.

CCOC(=O)c1cccc(N2C(=O)C3C(C2=O)C2C=CC3C23CC3)c1 (stereo unspecified)	KCNK3 inh -18 | KCNK3 inh conf 92 | KCNK3 uninduced inactive
CCc1cc2c(SCC(=O)Nc3cc(C)on3)ncnc2s1	none
O=C(CCc1c[nH]c2ccccc12)OCc1cccc([N+](=O)[O-])c1	KCNK3 inh -9.37 | KCNK3 inh conf 83.3 | KCNK3 uninduced inactive
NC(=O)c1ccc(C(=O)N/N=C/c2cccc(Oc3ccccc3)c2)cc1	none
CCn1c2ccccc2c2cc(NC(=O)c3cc(C)on3)ccc21	KCNK3 inh -10.1 | KCNK3 inh conf 122.7 | KCNK3 uninduced 0.155
CCc1cc2ccccc2nc1SCC(=O)Nc1cc(OC)c(OC)cc1C(=O)O	none
CCc1nc2ccccc2nc1N1CCN(S(=O)(=O)c2ccccc2)CC1	none
CC1CCCC(C)N1S(=O)(=O)c1ccc(NC(=O)c2ccccc2C(=O)N2CCOCC2)cc1 (stereo unspecified)	KCNK3 inh -11.7 | KCNK3 inh conf 91.0 | KCNK3 uninduced inactive
Cc1ccc(OCC(O)CN2CCN(Cc3ccc4c(c3)OCO4)CC2)cc1C (stereo unspecified)	none
Cc1c(C(=O)N2c3ccccc3Sc3ccccc32)cccc1[N+](=O)[O-]	none
Cc1ccc(C(=O)Nc2ccc(Br)c(C(F)(F)F)c2)cc1	KCNK3 inh -9.3 | KCNK3 inh conf 120 | KCNK3 uninduced inactive
c1ccc(COn2nnc3ccccc32)c(COn2nnc3ccccc32)c1	Kir21 inh -5.7, KCNK3 inh -9.7 | KCNK3 inh conf 102 | KCNK3 uninduced inactive
Cc1ccc(CN2CCSc3ccc(C(=O)NCCCN4CCOCC4)cc32)cc1	none
CC(=O)N(/N=C1/C(=O)Nc2ccccc21)c1ccccc1	KCNK3 inh -9 | KCNK3 inh conf 125 | KCNK3 uninduced 0.12
O=C(N/N=C/c1ccc[nH]1)c1ccccc1O	KCNK3 inh -9 | KCNK3 inh conf 81 | KCNK3 uninduced inactive
COc1cccc2c1OC[C@@H](CO)[C@H]2N(C)C(=O)Nc1ccccc1	none
O=S(=O)(c1cccc(COc2c(Cl)cccc2Cl)c1)N1CCOCC1	KCNK3 inh -9.5 | KCNK3 inh conf 120 | KCNK3 uninduced inactive
O=C(Nc1cccc(-c2cn3ccccc3n2)c1)c1ccccc1	KCNK3 inh -12 | KCNK3 inh conf 112 | KCNK3 uninduced inactive
CCN(CC)CCN(C(=O)c1ccc(Br)s1)c1nc2cc3c(cc2s1)OCCO3	none
Cc1onc(-c2ccc3c(c2)OCO3)c1-c1ccc2[nH]ccc2c1	KCNK3 inh -9.5 | KCNK3 inh conf 95 | KCNK3 uninduced inactive
O=C(Nc1cccnc1)c1cc(-c2cccnc2)nc2ccc(Br)cc12	KCNK9 inh -7.7, KCNK3 inh -13 | KCNK3 inh conf 124 | KCNK3 uninduced 0.12
C#CCOc1ccc(C2C(C#N)=C(N)Oc3cc(O)ccc32)cc1 (stereo unspecified)	KCNK3 inh -9.5 | KCNK3 inh conf 95 | KCNK3 uninduced inactive
CCCN(CCC)S(=O)(=O)c1ccc(C(=O)NCc2ccco2)cc1	none
